This note sets out measurements from ChEMBL document CHEMBL1148946, “Farinosones A-C, neurotrophic alkaloidal metabolites from the entomogenous deuteromycete Paecilomyces farinosus” (J Nat Prod, 2004).

Data set [1] relates to PC-12. Put plainly: Cytotoxicity against rat PC12 cells at 0.1 to 50 uM after 4 hrs. In kind it is cell-based. To be noted: pc-12, 2 days, in the assay text read “after 2 days” for “after 4 hrs”. The procedure, abridged:
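MTT viability in PC-12 cells (DSMZ) in DMEM with 10% HS, 5% FBS and pen/strep; 5 × 10^4 cells/mL seeded, 1 h at 37 °C, then MeOH or DMSO stocks diluted in DMEM to 50, 20, 10, 1, 0.1 µM. Cells exposed 2 days at 37 °C, 5% CO2. MTT added for 4 h, SDS lysis overnight, OD 544 nm. Quadruplicate, mean ± SD; 0.2% MeOH/1% DMSO taken as 100% viability.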

The test system of data set [2] is PC-12. Put plainly: Induction of neuritogenic activity in rat PC12 cells assessed as round cells without differention at 20 uM after 48 hrs by phase contrast microscope. In kind it is functional. The procedure, abridged:
(§1)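 PC-12 cells (DSMZ) were primed 5 days in DMEM with 1% HS, 0.5% FBS and 50 ng/mL NGF, then put back in full-serum DMEM. Cells were dispersed through a 21-gauge needle, seeded at 1 × 10^5 cells/mL on collagen-coated wells and allowed 4 h. Compound at final 20 or 50 µM (0.2% MeOH or DMSO) for 48 h; NGF 50 ng/mL control. Phase-contrast scoring of 300 cells in three areas of two wells.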

For data set [3], the system named is PC-12. Put plainly: Induction of neuritogenic activity in rat PC12 cells assessed as cells with length of one cell diameter at 20 uM after 48 hrs by phase contrast microscope. It counts as functional. The procedure, abridged: as §1
Data set [4] deals with PC-12. The experiment in a line: Induction of neuritogenic activity in rat PC12 cells assessed as cells with longer than one cell diameter at 50 uM after 48 hrs by phase contrast microscope. It counts as functional. The procedure, abridged: as §1
In data set [5] the test system is PC-12. Put plainly: Induction of neuritogenic activity in rat PC12 cells assessed as cells with length of one cell diameter at 50 uM after 48 hrs by phase contrast microscope. It counts as functional. The procedure, abridged: as §1
Data set [6] concerns PC-12. Put plainly: Induction of neuritogenic activity in rat PC12 cells assessed as round cells without differention at 50 uM after 48 hrs by phase contrast microscope. In kind it is functional. The procedure, abridged:
as §1

Data set [7] concerns PC-12. Put plainly: Induction of neuritogenic activity in rat PC12 cells assessed as cells with flattened appearance at 20 uM after 48 hrs by phase contrast microscope. It counts as functional. The procedure, abridged: as §1
Data set [8] deals with PC-12. Put plainly: Induction of neuritogenic activity in rat PC12 cells assessed as cells with flattened appearance at 50 uM after 48 hrs by phase contrast microscope. In kind it is functional. The procedure, abridged:
as §1

Consider `CCC(C)/C=C(C)/C=C/C=C/C=C/C(=O)c1c(O)c(-c2ccc(O)cc2)cn(O)c1=O` (stereo not drawn) [FARINOSONE B], for which, in data set [1], the Activity entry is “Non-toxic”.
Take `CCC(C)/C=C(C)/C=C/C=C/C=C/C(=O)c1c(O)c(-c2ccc(O)cc2)c[nH]c1=O` (stereo not drawn) [FARINOSONE A]: the Activity entry in data set [1] is listed as “Non-toxic”; in data set [2] it was 60%; in data set [3] it was 40%; in data set [4], 10%; in data set [5], 60%; in data set [6] it was 30%.
Take `CC(/C=C/C(=O)NC(CO)Cc1ccc(O)cc1)=C\C(C)CC(=O)O` (stereo not drawn) [FARINOSONE C]: the Activity entry in data set [1] is “Non-toxic”; in data set [2], 47%; in data set [7], 53%; in data set [5], 13%; in data set [8] it was 60%; in data set [6], 27%.
